“And” between values parts separate entries of the source, which are not always exact repeats. Identical values can stand only once.
Experiments:
[1] = biological target: T1, Transthyretin (Homo sapiens, UniProt P02766); assay: Inhibition of transthyretin fibril formation at pH 4.4 at 100 uM; format: functional
Outline: (§1)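 Library screen of acid-mediated TTR fibril formation at pH 4.4 with inhibitor at 100 µM. TTR was at 7.2 µM.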

[2] = biological target: T1, Transthyretin; assay: Inhibition of transthyretin amyloidosis assessed as fibril formation pH 4.4 at 100 uM; format: functional; outline: as §1

Structure (SMILES) | inhibition [1] | percent fibril formation relative to control [2]
O=C(O)c1ccc(Cl)c(N2C(=O)C3C4CCC(C4)C3C2=O)c1 (stereo in doubt; 34) | 0% | 104%
Cc1ccn2c(Nc3ccc(F)cc3)c(-c3ccccn3)nc2c1 | 0% | 162%
FC(F)(F)c1cccc(NC(=S)N(CCCN2CCCCC2)Cc2cccs2)c1 | 13.3% | 86.7%
Cn1ncc(/N=C/c2ccccc2O)c1C(=O)N1CCOCC1 | 50% | 50%
O=C1NC(=S)S/C1=C\c1ccc(-c2cc(Cl)ccc2Cl)o1 | 0% | 286%
O=C1OC(c2ccc(Cl)cc2Cl)=N/C1=C/c1ccc(Cl)c(Cl)c1 | 0% | 138%
Cc1nc2c(C(=O)NCCC(C)C)cnn2c(O)c1Cc1ccccc1F | 91.7% | -86.7%
O=c1c2ccccc2nc2sc(Nc3ccc(F)cc3F)nn12 | 102% | -2.03%
Cc1nnc2c(Oc3ccc(Cl)cc3)nc3cc(Cl)ccc3n12 | 0% | 114%
O=C(Nc1c2c(nn1-c1cccc(Cl)c1)C[S+]([O-])C2)c1ccccc1F (stereo unspecified) | 10.4% | 89.5%
O=C1CCCC2=C1C(c1cccc(O)c1)NC(=S)N2 (stereo unspecified) | 0% | 106%
Cc1nc2c(ccc3ccccc32)c(O)c1CN1CCCC1 | 33.1% | 66.9%
CSC1=NSC2=NC(=O)/C(=C\c3ccc[nH]3)C(=N)N12 | 0% | 202%
O=C(NC(c1ccco1)c1cc(Cl)c2cccnc2c1O)c1cccnc1 (stereo unspecified) | 63.3% | 36.7%
O=C1/C(=C\c2cccc(O)c2)SC(=S)N1c1ccc(F)cc1 | 0% | 309%
CCc1ccccc1NC(=S)N(CCN(C)C)Cc1cccs1 | 0% | 108%
O=C1/C(=C\c2ccc(-c3ccc(Cl)cc3)o2)SC(=S)N1c1cccc(Cl)c1 | 0% | 107%
Cc1ccc2nc(-c3ccc(Cl)s3)c(Nc3ccc(Cl)cc3)n2c1 | 0% | 113%
COc1cccc(C(=O)NC(c2ccccc2)c2cc(Cl)c3cccnc3c2O)c1 (stereo unspecified) | 65.3% | 34.7%
COc1cc(C2NC(C(=O)O)CS2)ccc1O (stereo unspecified) | 0% | 116%
O=C(NC(c1ccccc1)c1cc(Cl)c2cccnc2c1O)c1cccnc1 (stereo unspecified) | 70.4% | 29.6%
CCN(CC)CCCN(Cc1ccco1)C(=S)Nc1ccc(OC)cc1 | 0% | 107%
Clc1ccccc1C1CC(c2cccs2)Nc2nnnn21 (stereo unspecified) | 100% | 0%

Structure (SMILES) | inhibition [1] | percent fibril formation relative to control [2]
Cc1ccccc1Nc1c(-c2ccc(Cl)s2)nc2ccc(Cl)cn12 | 0% | 306%
Cn1c(=O)c2c(nc(Oc3ccc(-n4cnnn4)cc3)n2C)n(C)c1=O | 0% | 155%
CCOC(=O)c1c(N)sc(C(=O)Nc2cc(C)cc(C)c2)c1C | 12.2% | 87.8%
Cc1nc2c(C(=O)NCc3ccc(F)cc3)cnn2c(O)c1Cc1ccccc1F | 53.1% | 46.9%
O=C(O)C1CSC(c2ccc([N+](=O)[O-])cc2)N1 (stereo unspecified) | 0% | 119%
CC(C)C(=O)NC(c1ccccc1)c1ccc2cccnc2c1O (stereo unspecified) | 95.4% | 4.6%
Nc1nc(Cl)cc(Oc2ccccc2F)n1 | 47.6% | 52.4%
Cc1cc(C(=O)Nc2cc(Cl)ccc2O)no1 | 3.18% and 0% | –
CCOC(=O)c1sc(=S)n(-c2ccc(Br)cc2)c1N | 0% | 164%
O=C(CSc1nccn1-c1cccc(Cl)c1)Nc1cccc2ccccc12 | 0% | 122%
COc1ccc(NC(=S)N(CCCN2CCOCC2)Cc2cccnc2)cc1 | 1.4% | 98.6%
O=C(O)C1CSC(c2ccc(Cl)cc2)N1 (stereo unspecified) | 0% | 142%
Cc1nc2c(ccc3ccccc32)c(O)c1CN(C)Cc1ccccc1 | 0% | 105%
O=C(O)C1CSC(c2ccc(O)cc2)N1 (stereo unspecified) | 0% | 120%
O=C1CSC(c2ccc(Cl)cc2Cl)N1c1ccc(Cl)cc1 (stereo unspecified) | 79.7% | 20.3%
CCCCN(CC)Cc1c(C)nc2c(ccc3ccccc32)c1O | 24.3% | 75.7%
COc1ccccc1NC(=S)N(CCCN1CCCCCC1)Cc1cccs1 | 0% | 104%
O=[N+]([O-])c1ccc(Cl)cc1Sc1nc2ccccc2s1 | 91.8% | 8.2%
Nc1nc(F)cc(Oc2ccc(F)cc2)n1 | 16% | 84%
O=C(O)C1CSC(c2ccc(Cl)c(Cl)c2)N1 (stereo unspecified) | 0% | 102%
O=C(c1cnc(Nc2ccc(F)cc2)c2ccccc12)n1ccnc1 | 0% | –
Oc1ccc(-c2nc3ncccn3c2Nc2ccc(Cl)cc2)cc1 | 0% | 135%
CCN1C(=O)/C(=C/c2ccc(N(CC)CC)cc2O)SC1=S | 0% | 177%

Structure (SMILES) | inhibition [1] | percent fibril formation relative to control [2]
Cc1nc2c(ccc3ccccc32)c(O)c1CN1CCOCC1 | 30.4% | 69.6%
Cc1ccc(C2NC(C(=O)O)CS2)cc1 (stereo unspecified) | 85.7% | 14.3%
Cc1ccccc1C1=N/C(=C\c2sccc2C)C(=O)O1 | 0% | 115%
Cc1ccc2nc(NC(=O)c3ccccc3O)sc2c1 | 0% | 368%
Cc1ccsc1/C=c1\sc2nc(-c3cccs3)nn2c1=O | 22.3% | 77.8%
O=C(O)CCCCCN1C(=O)/C(=C/c2c[nH]c3ccccc23)SC1=S | 0% | 126%
CCOC(=O)c1sc(=S)n(-c2cccc3ccccc23)c1N | 0% | 146%
CCOc1cccc2c1OC(c1cccc(Cl)c1)N1N=C(c3cccs3)CC21 (stereo unspecified) | 0% | –
CSC1=NSC2=NC(=O)/C(=C\c3ccc(O)cc3)C(=N)N12 | 27.3% | 72.7%
COc1cc(/C=C2\SC(=S)N(c3ccc(O)cc3)C2=O)ccc1O | 0% | 230%
Cc1ccn2c(Nc3ccccc3C)c(-c3ccc(O)cc3)nc2c1 | 0% | 130%
CCCCC1NC(C(=O)O)CS1 (stereo unspecified) | 0% | 128%
O=C(NC(c1cccc([N+](=O)[O-])c1)c1cc(Cl)c2cccnc2c1O)c1cccnc1 (stereo unspecified) | 27.2% | 72.8%
O=C(c1cc(-c2ccc(Cl)s2)nc2ccccc12)N1CCOCC1 | 0% | 156%
O=C1/C(=C\c2ccco2)SC(=S)N1c1cccc(F)c1 | 0% | 340%
COc1ccc(/C=C2\SC(=S)N(c3ccc(O)cc3)C2=O)cc1 | 0% | 281%
NN1C(=O)/C(=C\c2ccc(Cl)cc2)NC1=S | 0% | 131%
O=C1OC(c2ccc(Cl)cc2Cl)=N/C1=C\c1cccs1 | 0% | 136%
Cc1nc2ccc(Cl)cc2c(O)c1CN1CCCC1 | 18.2% | 81.8%
Cc1ccc2nc(Nc3nc(O)c4ccccc4n3)nc(C)c2c1 | 31.1% | 68.9%
O=C(O)C1CSC(c2cccnc2)N1 (stereo unspecified) | 0% | 144%

Reference: ChEMBL document CHEMBL1138243, “Design of mechanism-based inhibitors of transthyretin amyloidosis: studies with biphenyl ethers and new structural templates” (J Med Chem, 2007)
